Activity calls are given as the source filed them. The rule behind the calls is not given here. Where a SMILES comes first, the peptide text is derived from it. [ ]: non-standard residue; d: D form. The star is where a group is joined. Cbz = O=C(OCc1ccccc1)*
Assays:
[1] = Selectivity ratio of IC50 for antiproliferative activity against NMS-873-resistant human HCT-116 cells to IC50 for antiproliferative activity against human HCT-116 cells; assay type: functional
[2] = biological target: T1, Transitional endoplasmic reticulum ATPase (Homo sapiens, UniProt P55072); assay: Inhibition of His6-tagged p97 (unknown origin) expressed in Escherichia coli BL21 (DE3) assessed as reduction in ATPase activity measured after 60 mins by biomol green reagent based assay
Summary of the method: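 His6-p97 expressed in E. coli BL21(DE3), purified by Ni-NTA and gel filtration (500–600 kDa fractions, ≥95% pure). Phosphate read by Biomol Green at 635 nm. Eight-dose titrations; IC50 from six replicates. Thiol tests added DTT or cysteine during preincubation.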
Target sequence in this assay (P55072 whole entry): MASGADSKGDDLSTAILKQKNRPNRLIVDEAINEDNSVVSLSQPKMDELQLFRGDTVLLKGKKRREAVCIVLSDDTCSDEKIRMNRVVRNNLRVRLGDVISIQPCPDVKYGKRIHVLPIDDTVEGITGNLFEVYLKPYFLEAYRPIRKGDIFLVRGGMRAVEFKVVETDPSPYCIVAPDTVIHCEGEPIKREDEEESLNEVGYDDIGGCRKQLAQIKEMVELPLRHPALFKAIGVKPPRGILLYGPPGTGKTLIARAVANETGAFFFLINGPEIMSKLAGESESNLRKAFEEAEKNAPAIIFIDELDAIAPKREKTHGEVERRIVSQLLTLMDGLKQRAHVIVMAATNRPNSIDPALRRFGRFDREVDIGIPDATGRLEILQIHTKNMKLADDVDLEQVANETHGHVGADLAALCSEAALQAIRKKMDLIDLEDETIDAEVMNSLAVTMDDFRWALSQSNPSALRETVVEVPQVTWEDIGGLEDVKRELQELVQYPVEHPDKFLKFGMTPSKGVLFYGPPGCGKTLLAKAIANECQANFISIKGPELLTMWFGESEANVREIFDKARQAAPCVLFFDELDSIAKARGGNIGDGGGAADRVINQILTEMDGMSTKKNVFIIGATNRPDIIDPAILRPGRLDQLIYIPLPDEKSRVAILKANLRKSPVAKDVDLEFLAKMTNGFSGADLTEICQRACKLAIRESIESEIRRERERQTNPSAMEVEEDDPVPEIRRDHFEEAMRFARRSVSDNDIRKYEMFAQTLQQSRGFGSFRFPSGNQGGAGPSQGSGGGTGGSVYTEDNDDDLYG

[3] = Inhibition of proteasomal turnover of p97-independent ODD-luciferase reporter substrate in human HeLa cells incubated for 120 mins by luciferase reporter gene assay; assay type: functional, cell-based; details: 2 h
Summary of the method: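 HeLa cells co-expressing UbG76V-GFP and ODD-Luc were seeded at 5000/well in clear DMEM with 2.5% FBS. They were pretreated with 4 μM MG132 for 60 min at 37 °C, washed with PBS, then given cycloheximide plus compound for 120 min at 37 °C and washed. GFP was read by high-content confocal imaging, then luminescence after 10 min with D-luciferin at r.t. IC50 was fitted from quadruplicates.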

[4] = biological target: T1, Transitional endoplasmic reticulum ATPase; assay: Inhibition of p97 in human HeLa cells assessed as reduction in proteasomal turnover of p97-dependent reporter substrate UbG76V-GFP incubated for 120 mins by GFP fluorescence imaging
Target sequence in this assay (P55072 whole entry): as above

[5] = Inhibition of yeast Cdc48 T532C mutant assessed as reduction in ATPase activity measured after 60 mins by biomol green reagent based assay; design: species or system Saccharomyces cerevisiae
Summary of the method: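 Yeast Cdc48 ATPase activity with 200 μM ATP in Tris pH 7.4 buffer containing MgCl2, EDTA, TCEP and Triton X-100, 60 min at room temperature. Biomol Green read at 635 nm. Eight-dose titration; IC50 from six replicates.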

[6] = biological target: T1, Transitional endoplasmic reticulum ATPase; assay: Irreversible inhibition of p97 in human HeLa cells assessed as reduction in p97-dependent reporter substrate UbG76V-GFP degradation preincubated followed by washout and measured after 17 hrs by luciferase reporter gene assay; assay type: cell-based; details: in the assay text read “GFP fluorescence assay” for “luciferase reporter gene assay”
Summary of the method: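 HeLa cells expressing UbG76V-GFP/ODD-Luc, 5000 cells/well in DMEM with 2.5% FBS. Pretreated with 4 μM MG132 for 60 min at 37 °C, PBS-washed, then given cycloheximide plus compound for 120 min. After washout, GFP decay followed in cycloheximide for an additional 17 h. GFP read by high-content imaging; luciferase read with D-luciferin; quadruplicates.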
Target sequence in this assay (P55072 2-806 limits assumed): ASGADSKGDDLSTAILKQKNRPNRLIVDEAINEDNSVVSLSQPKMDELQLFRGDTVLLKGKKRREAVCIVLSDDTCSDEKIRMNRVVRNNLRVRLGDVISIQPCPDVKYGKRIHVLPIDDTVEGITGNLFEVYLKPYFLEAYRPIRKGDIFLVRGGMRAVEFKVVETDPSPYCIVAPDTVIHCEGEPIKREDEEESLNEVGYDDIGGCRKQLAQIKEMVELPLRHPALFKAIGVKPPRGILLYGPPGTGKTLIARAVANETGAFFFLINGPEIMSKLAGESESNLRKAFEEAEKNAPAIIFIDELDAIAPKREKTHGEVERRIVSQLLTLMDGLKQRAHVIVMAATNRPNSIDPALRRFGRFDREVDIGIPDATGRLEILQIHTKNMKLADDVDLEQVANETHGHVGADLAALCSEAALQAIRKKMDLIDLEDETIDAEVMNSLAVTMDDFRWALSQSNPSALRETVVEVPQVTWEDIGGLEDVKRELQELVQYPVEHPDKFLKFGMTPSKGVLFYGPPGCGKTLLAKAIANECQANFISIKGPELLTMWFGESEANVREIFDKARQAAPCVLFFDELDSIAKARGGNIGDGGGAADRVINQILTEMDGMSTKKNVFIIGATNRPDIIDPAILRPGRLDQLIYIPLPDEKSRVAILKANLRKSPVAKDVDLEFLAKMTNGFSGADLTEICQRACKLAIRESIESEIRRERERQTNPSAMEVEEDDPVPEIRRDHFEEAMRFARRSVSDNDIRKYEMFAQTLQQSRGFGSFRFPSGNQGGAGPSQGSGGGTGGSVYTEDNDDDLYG

| SMILES | Selectivity ratio [1] | IC50 [2] | IC50 [3] | IC50 [4] | IC50 [5] | inhibition [6] |
| --- | --- | --- | --- | --- | --- | --- |
| Cc1cc(OCc2nnc(SC3CCCC3)n2-c2cccnc2)ccc1-c1ccc(S(C)(=O)=O)cc1 | 4.5 | – | – | – | – | – |
| CCC(=O)Oc1ccc(/C=C/[N+](=O)[O-])cc1OC | – | 3.4 µM | 1.6 µM | 4.3 µM | – | – |
| C=CC(=O)Nc1ccc2ncnc(Nc3ccc(-c4ccccc4)cc3)c2c1 | – | 10 µM | 11 µM | 18 µM | – | – |
| COc1ccc(/C=C/[N+](=O)[O-])cc1OC | – | 3.1 µM | 1.8 µM | 1.9 µM | – | – |
| Cc1ccc(C(=O)C#Cc2ccccc2)cc1 | – | 0.2 µM | 5.2 µM | 3.4 µM | – | – |
| O=[N+]([O-])/C=C/c1ccc(F)c(Br)c1 | – | 1.7 µM | 2 µM | 1.8 µM | – | – |
| C=CC(=O)Nc1ncnc2c1c(-c1ccc3ccccc3c1)nn2C(C)(C)C | – | 3 µM | > 30 µM | 2 µM | 24 µM | – |
| COc1cc(/C=C/[N+](=O)[O-])ccc1OC(C)=O | – | 3.6 µM | 2.3 µM | 5.7 µM | – | – |
| C=CC(=O)N(C(=O)C=C)c1ncnc2c1c(-c1ccc3ccccc3c1)nn2C(C)(C)C | – | 1.3 µM | > 30 µM | 2.5 µM | 22 µM | – |
| O=[N+]([O-])/C=C/c1c(F)c(F)c(F)c(F)c1F | – | 2.4 µM | 2.1 µM | 2.7 µM | – | – |
| O=[N+]([O-])/C=C/c1ccc2c(c1)OCO2 | – | 1.7 µM | 3.9 µM | 1.6 µM | – | – |
| Cc1ccc(-c2c(C(=O)CF)n(CCCO)c3ncnc(N)c23)cc1 | – | > 30 µM | 39 µM | 47 µM | – | – |
| COc1cc(/C=C/[N+](=O)[O-])ccc1O | – | 13 µM | 5 µM | 6.8 µM | – | – |
| C=CC(=O)N(C(=O)C=C)c1ncnc2c1c(-c1ccccc1)nn2C(C)(C)C | – | 1.1 µM | > 30 µM | 5.4 µM | 26 µM | – |
| COc1cc(/C=C/[N+](=O)[O-])ccc1OC(=O)c1ccccc1 | – | 2 µM | 10 µM | 5.7 µM | – | – |
| CNc1ncnc2c1c(-c1ccc3ccccc3c1)nn2C(C)(C)C | – | > 50 µM | > 30 µM | > 30 µM | – | – |
| CC(C)(C)n1nc(-c2ccc(-c3ccccc3)cc2)c2c(N)ncnc21 | – | > 50 µM | > 30 µM | > 30 µM | – | – |
| CC(C)C[C@@H](C=O)NC(=O)[C@@H](CC(C)C)NC(=O)[C@H](CC(C)C)NC(=O)OCc1ccccc1 (Cbz-Leu-[dL]-Leu-aldehyde) | – | – | – | – | – | inactive |
| O=[N+]([O-])/C=C/c1cccnc1 | – | 0.7 µM | 3 µM | 2.9 µM | – | – |
| O=[N+]([O-])/C=C/c1cccc([N+](=O)[O-])c1 | – | 1.2 µM | 4 µM | 1.7 µM | – | – |
| Cc1ccc(-c2c(C(=O)CCl)n(CCCO)c3ncnc(N)c23)cc1 | – | 3.9 µM | 4 µM | 5.8 µM | – | – |
| C=CC(=O)Nc1ncnc2c1c(-c1ccc(-c3ccccc3)cc1)nn2C(C)(C)C | – | 2.8 µM | > 30 µM | 2.1 µM | – | – |
| CC(C)(C)n1nc(-c2ccc3ccccc3c2)c2c(N)ncnc21 | – | > 100 µM | > 30 µM | > 30 µM | > 100 µM | – |
| CC(C)(C)n1nc(-c2ccccc2)c2c(N)ncnc21 | – | > 100 µM | > 30 µM | > 30 µM | > 100 µM | – |
| CC(C)(C)n1nc(-c2ccccc2)c2c(NC(=O)CCl)ncnc21 | – | 4.5 µM | > 30 µM | 31 µM | 35 µM | – |
| C=CC(=O)N(C(=O)C=C)c1ncnc2c1c(-c1ccc(-c3ccccc3)cc1)nn2C(C)(C)C | – | 0.9 µM | > 30 µM | 6.1 µM | – | – |
| O=C(O)/C=C/c1ccc2c(c1)OCO2 | – | > 30 µM | > 30 µM | > 30 µM | – | – |
| CC1(C)C(N(O)C(=O)Nc2ccc(Cl)cc2)N(c2ccc(Cl)cc2)C(=O)N1CC(=O)N/N=C/C=C/c1ccc([N+](=O)[O-])o1 (stereo not given) | – | > 30 µM | – | 3.7 µM | – | – |

Source: ChEMBL document CHEMBL4732155 (Eur J Med Chem, 2021)
